Experimental data of several laboratories.
Protocols differ between the studies behind these lines.
Target: Cannabinoid receptor 2 (CNR2, Homo sapiens, UniProt P34972)

For CCOC(=O)C(CC)(CCCSCCOCCOCCOCCOCCNC(=O)OC(C)(C)C)NC(=O)c1ccc(C2CC2)c(Cc2ccc(F)cc2)n1 (centres unmarked), the Emax was 91% (cAMP; agonist).
For COc1cccc2c(C(=O)c3cccc4ccccc34)cn(CCN3CCOCC3)c12, the inhibition was 100% (ligand displacement; radioligand; 1 µM; cell membranes).
The inhibition of CN(CCN1CCC(OC(=O)Nc2ccccc2-c2ccccc2)CC1)C(=O)c1ccc(CN2CCC(C(N)=O)CC2)cc1 is reported as -2% (ligand displacement; radioligand; 1 µM).
With COCc1c(-c2cc3cc(C)cc(OC)c3s2)c2c(N)ncnn2c1CN1CCNC(=O)C1 the inhibition was 2% (ligand displacement; radioligand; 10 µM).
The Emax of CCOC(=O)C(CC)(CCCSCCOCCOCCNc1ccc([N+](=O)[O-])c2nonc12)NC(=O)c1ccc(C2CC2)c(Cc2ccc(F)cc2)n1 (racemic) is reported as 100% (cAMP; agonist).
COc1ccc(S(=O)(=O)N2CCCCC2)cc1C has an inhibition of less than 30% (ligand displacement; radioligand; 10 µM).
O=C(Nc1cccnn1)N1CCN([C@@H]2CCOc3cc(C(F)(F)F)ccc32)CC1 has an inhibition of 23% (ligand displacement; 20 µM).
Clc1ccc2c(C3CCN(CCc4c[nH]c5ccccc45)CC3)c[nH]c2c1 gave an inhibition of 11% (ligand displacement; radioligand; 10 µM).
